How the values were obtained:
Format in all cases: functional
SK-MEL-28 = experiment: Growth inhibition of human SK-MEL-28 cells assessed as cell growth at 100 uM incubated for 48 hrs by sulforhodamine B assay relative to control; details: read-out: Activity
K562 = experiment: Growth inhibition of human K562 cells assessed as cell growth at 0.1 uM incubated for 48 hrs by sulforhodamine B assay relative to control; details: read-out: Activity
ACHN [1] = experiment: Growth inhibition of human ACHN cells incubated for 48 hrs by sulforhodamine B assay
In short: (§1)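 NCI Developmental Therapeutics Program NCI60 panel. Compounds that were active in the 10 µM one-dose screen went on to dose–response testing. Growth at each concentration is expressed relative to untreated control (100%). GI50 (concentration giving 50% of maximal inhibition of proliferation) and TGI (concentration giving total growth inhibition) were derived from the curves.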

Malme-3M = experiment: Growth inhibition of human Malme-3M cells assessed as cell growth at 1 uM incubated for 48 hrs by sulforhodamine B assay relative to control; details: read-out: Activity
RXF 393 [2] = experiment: Growth inhibition of human RXF 393 cells incubated for 48 hrs by sulforhodamine B assay
In short: (§2)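 NCI DTP 60-line human tumour panel. Dose-response curves were run only for ligands active in the initial 10 µM screen. GI50 (concentration giving 50% of maximal inhibition of proliferation) and TGI (concentration giving total growth inhibition) were derived from these curves.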

MOLT-4 = experiment: Growth inhibition of human MOLT-4 cells assessed as cell growth at 0.1 uM incubated for 48 hrs by sulforhodamine B assay relative to control; details: read-out: Activity
SF-539 = experiment: Growth inhibition of human SF-539 cells assessed as cell growth at 0.1 uM incubated for 48 hrs by sulforhodamine B assay relative to control; details: read-out: Activity
RPMI-8226 [3] = experiment: Growth inhibition of human RPMI-8226 cells incubated for 48 hrs by sulforhodamine B assay; in short: as §2
OVCAR-4 [4] = experiment: Growth inhibition of human OVCAR-4 cells incubated for 48 hrs by sulforhodamine B assay; in short: as §2
HOP-92 = experiment: Growth inhibition of human HOP-92 cells assessed as cell growth at 1 uM incubated for 48 hrs by sulforhodamine B assay relative to control; details: read-out: Activity
CAKI-1 = experiment: Growth inhibition of human CAKI-1 cells assessed as cell growth at 0.01 uM incubated for 48 hrs by sulforhodamine B assay relative to control; details: read-out: Activity; in short: as §1
NCI/ADR-RES [5] = experiment: Growth inhibition of human NCI/ADR-RES cells assessed as cell growth at 100 uM incubated for 48 hrs by sulforhodamine B assay relative to control; details: read-out: Activity
RPMI-8226 [6] = experiment: Growth inhibition of human RPMI-8226 cells assessed as cell growth at 100 uM incubated for 48 hrs by sulforhodamine B assay relative to control; details: read-out: Activity
UACC-257 = experiment: Growth inhibition of human UACC-257 cells assessed as cell growth at 0.01 uM incubated for 48 hrs by sulforhodamine B assay relative to control; details: read-out: Activity
SNB-75 = experiment: Growth inhibition of human SNB-75 cells assessed as cell growth at 0.1 uM incubated for 48 hrs by sulforhodamine B assay relative to control; details: read-out: Activity
Hs-578T = experiment: Growth inhibition of human Hs-578T cells assessed as cell growth at 100 uM incubated for 48 hrs by sulforhodamine B assay relative to control; details: read-out: Activity
SNB-19 = experiment: Growth inhibition of human SNB-19 cells assessed as cell growth at 0.1 uM incubated for 48 hrs by sulforhodamine B assay relative to control; details: read-out: Activity
NCI/ADR-RES [7] = experiment: Growth inhibition of human NCI/ADR-RES cells assessed as cell growth at 0.1 uM incubated for 48 hrs by sulforhodamine B assay relative to control; details: read-out: Activity
NCI-H322M = experiment: Growth inhibition of human NCI-H322M cells assessed as cell growth at 0.1 uM incubated for 48 hrs by sulforhodamine B assay relative to control; details: read-out: Activity
LOX IMVI = experiment: Growth inhibition of human LOX IMVI cells assessed as cell growth at 0.1 uM incubated for 48 hrs by sulforhodamine B assay relative to control; details: read-out: Activity
RXF 393 [8] = experiment: Growth inhibition of human RXF 393 cells assessed as cell growth at 0.01 uM incubated for 48 hrs by sulforhodamine B assay relative to control; details: read-out: Activity
SK-MEL-5 = experiment: Growth inhibition of human SK-MEL-5 cells assessed as cell growth at 100 uM incubated for 48 hrs by sulforhodamine B assay relative to control; details: read-out: Activity
MDA-MB-435 = experiment: Growth inhibition of human MDA-MB-435 cells assessed as cell growth at 0.01 uM incubated for 48 hrs by sulforhodamine B assay relative to control; details: read-out: Activity
NCI-H460 = experiment: Growth inhibition of human NCI-H460 cells assessed as cell growth at 0.1 uM incubated for 48 hrs by sulforhodamine B assay relative to control; details: read-out: Activity
DU-145 = experiment: Growth inhibition of human DU-145 cells assessed as cell growth at 0.1 uM incubated for 48 hrs by sulforhodamine B assay relative to control; details: read-out: Activity; in short: as §1
HOP-62 = experiment: Growth inhibition of human HOP-62 cells assessed as cell growth at 0.1 uM incubated for 48 hrs by sulforhodamine B assay relative to control; details: read-out: Activity
786-0 = experiment: Growth inhibition of human 786-0 cells assessed as cell growth at 0.1 uM incubated for 48 hrs by sulforhodamine B assay relative to control; details: read-out: Activity; in short: as §1
OVCAR-4 [9] = experiment: Growth inhibition of human OVCAR-4 cells assessed as cell growth at 1 uM incubated for 48 hrs by sulforhodamine B assay relative to control; details: read-out: Activity
COLO 205 = experiment: Growth inhibition of human COLO 205 cells assessed as cell growth at 0.1 uM incubated for 48 hrs by sulforhodamine B assay relative to control; details: read-out: Activity; in short: as §1
CCRF-CEM [10] = experiment: Growth inhibition of human CCRF-CEM cells assessed as cell growth at 1 uM incubated for 48 hrs by sulforhodamine B assay relative to control; details: read-out: Activity; in short: as §1
ACHN [11] = experiment: Growth inhibition of human ACHN cells assessed as cell growth at 0.01 uM incubated for 48 hrs by sulforhodamine B assay relative to control; details: read-out: Activity
CCRF-CEM [12] = experiment: Growth inhibition of human CCRF-CEM cells incubated for 48 hrs by sulforhodamine B assay; in short: as §1
SF-268 = experiment: Growth inhibition of human SF-268 cells assessed as cell growth at 1 uM incubated for 48 hrs by sulforhodamine B assay relative to control; details: read-out: Activity
[13] = read-out: LC50 (the source's name)

**Q.** Which growth at 100 µM (SK-MEL-28) does the source give for CCc1cccc(C)c1NC(=O)c1sc2nc3c(cc2c1N)C(=O)CCC3 here?
**A.** 11%

**Q.** What about the growth at 0.1 µM (K562) of the same compound?
**A.** 89%

**Q.** And the GI50 (ACHN [1])?
**A.** 0.795 µM

**Q.** What about the TGI (ACHN [1]) of the same compound?
**A.** > 100 µM

**Q.** What about the CC50 (ACHN [1]; [13]) of the same compound?
**A.** > 100 µM

**Q.** What about the growth at 1 µM (Malme-3M) of the same compound?
**A.** 31%

**Q.** What about the GI50 (RXF 393 [2]) of the same compound?
**A.** 0.202 µM

**Q.** What about the CC50 (RXF 393 [2]; [13]) of the same compound?
**A.** > 100 µM

**Q.** And the growth at 0.1 µM (MOLT-4)?
**A.** 102%

**Q.** What about the growth at 0.1 µM (SF-539) of the same compound?
**A.** 89%

**Q.** And the GI50 (RPMI-8226 [3])?
**A.** 0.0141 µM

**Q.** And the LC50 (RPMI-8226 [3])?
**A.** > 100 µM

**Q.** What about the TGI (RPMI-8226 [3]) of the same compound?
**A.** ≥ 100 µM

**Q.** And the GI50 (OVCAR-4 [4])?
**A.** 0.01 µM

**Q.** What about the TGI (OVCAR-4 [4]) of the same compound?
**A.** > 100 µM

**Q.** What about the CC50 (OVCAR-4 [4]; [13]) of the same compound?
**A.** > 100 µM

**Q.** And the growth at 1 µM (HOP-92)?
**A.** 39%

**Q.** And the growth at 0.01 µM (CAKI-1)?
**A.** 89%

**Q.** And the growth at 100 µM (NCI/ADR-RES [5])?
**A.** 1%

**Q.** And the growth at 100 µM (RPMI-8226 [6])?
**A.** -39%

**Q.** And the growth at 0.01 µM (UACC-257)?
**A.** 93%

**Q.** And the growth at 0.1 µM (SNB-75)?
**A.** 75%

**Q.** What about the growth at 100 µM (Hs-578T) of the same compound?
**A.** 17%

**Q.** And the growth at 0.1 µM (SNB-19)?
**A.** 91%

**Q.** What about the growth at 0.1 µM (NCI/ADR-RES [7]) of the same compound?
**A.** 99%

**Q.** And the growth at 0.1 µM (NCI-H322M)?
**A.** 91%

**Q.** What about the growth at 0.1 µM (LOX IMVI) of the same compound?
**A.** 93%

**Q.** What about the growth at 0.01 µM (RXF 393 [8]) of the same compound?
**A.** 84%

**Q.** And the growth at 100 µM (SK-MEL-5)?
**A.** -78%

**Q.** And the growth at 0.01 µM (MDA-MB-435)?
**A.** 92%

**Q.** What about the growth at 0.1 µM (NCI-H460) of the same compound?
**A.** 100%

**Q.** And the growth at 0.1 µM (DU-145)?
**A.** 102%

**Q.** What about the growth at 0.1 µM (HOP-62) of the same compound?
**A.** 92%

**Q.** And the growth at 0.1 µM (786-0)?
**A.** 89%

**Q.** And the growth at 1 µM (OVCAR-4 [9])?
**A.** 39%

**Q.** What about the growth at 0.1 µM (COLO 205) of the same compound?
**A.** 102%

**Q.** What about the growth at 1 µM (CCRF-CEM [10]) of the same compound?
**A.** 16%

**Q.** And the growth at 0.01 µM (ACHN [11])?
**A.** 94%

**Q.** And the GI50 (CCRF-CEM [12])?
**A.** 0.346 µM

**Q.** What about the LC50 (CCRF-CEM [12]) of the same compound?
**A.** > 100 µM

**Q.** What about the TGI (CCRF-CEM [12]) of the same compound?
**A.** ≥ 100 µM

**Q.** And the growth at 1 µM (SF-268)?
**A.** 54%

From ChEMBL document CHEMBL4715736, “Identification of anticancer agents based on the thieno[2,3-b]pyridine and 1H-pyrazole molecular scaffolds” (2016)
